M4 antag: antagonists of human muscarinic M4 receptor (CHRM4); CHO-hM4 cells, ACh EC80, Fluo-8 calcium fluorescence; 0.73% of 360,000 active; inhibition, % at 3 µM; AID 624125; P08173;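 active = inhibition above its plate's cutoff, the mean inhibition of sample wells plus 3 SD, cut at about 27% in these data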;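 note: 0% = acetylcholine EC80 with DMSO and 100% = DMSO without agonist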
Target sequence (P08173 whole entry, looked up): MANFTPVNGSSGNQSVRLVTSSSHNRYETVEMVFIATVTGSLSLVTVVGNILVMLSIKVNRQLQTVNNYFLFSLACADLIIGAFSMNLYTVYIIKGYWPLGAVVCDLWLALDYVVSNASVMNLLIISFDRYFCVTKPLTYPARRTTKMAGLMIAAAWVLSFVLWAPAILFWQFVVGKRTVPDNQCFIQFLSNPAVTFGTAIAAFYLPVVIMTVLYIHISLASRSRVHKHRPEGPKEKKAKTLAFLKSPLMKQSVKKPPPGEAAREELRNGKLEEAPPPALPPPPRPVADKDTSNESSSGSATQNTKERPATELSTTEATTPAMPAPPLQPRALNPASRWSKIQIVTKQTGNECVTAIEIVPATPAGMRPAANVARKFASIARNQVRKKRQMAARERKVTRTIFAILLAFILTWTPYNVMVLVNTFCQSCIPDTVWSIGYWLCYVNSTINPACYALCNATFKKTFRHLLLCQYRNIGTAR
M5 ag: CHRM5 agonism in calcium assay; activation, % at 3 µM; CHO-K1 hM5 cells, Fluo-8 calcium fluorescence; 0% DMSO wells, 100% maximal acetylcholine response; 0.19% of 360,000 active;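 active = activation above the run's mean over test compounds plus 3 SD, cut at about 23% in these data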;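 note: signal is peak over basal fluorescence ratio across the kinetic read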
M5 antag: antagonists of human muscarinic M5 receptor (CHRM5). CHO-hM5 cells, Fluo-8 calcium fluorescence, ACh EC80. P08912. inhibition, % at 3 µM. 0.59% of 360,000 active;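 active = inhibition above a per-plate cutoff, the mean of that plate's test compounds plus 3 SD, cut at about 27% in these data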;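 note: 0% = acetylcholine EC80 with DMSO and 100% = DMSO without agonist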
M4 ag: CHRM4 agonism in calcium assay; 0.14% of 360,000 active; P08173; CHO-K1 hM4/Gqi5, Fluo-8 calcium fluorescence; vehicle 0%, full acetylcholine response 100%; activation, % at 3 µM; AID 624127;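 active = activation above the run mean over all test wells plus 3 SD, cut at about 32% in these data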;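 note: peak over basal fluorescence ratio per well then scaled between controls; 0% = DMSO wells and 100% = acetylcholine at EC100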
CHRM5 PAM: CHRM5 positive allosteric modulation | P08912 | CHO-K1 hM5, Fluo-8 calcium, ACh EC20 PAM; 0% = ACh EC20, 100% = ACh EC100 | activation, % at 3 µM | 0.3% of 360,000 active | AID 624038;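 active = activation above the run cutoff, the mean activation of all test compounds plus 3 SD, cut at about 18% in these data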
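Assay system: CHO-K1 hM5 cells. Also added: acetylcholine at EC20 concentration, added after compound. Dosing: 3 µM, single dose. Times: compound preincubation 140 s before EC20 acetylcholine addition. Signal: Fluo-8 calcium fluorescence. Measure: % activation relative to EC20 and EC100 ACh responses. Repeats: singlicate, one well per test compound.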
CHRM4 PAM: positive allosteric modulators of human muscarinic M4 receptor; activation, % at 3 µM; P08173; CHO-K1 hM4/Gqi5, Fluo-8 calcium fluorescence, ACh EC20; 0% = ACh EC20, 100% = maximal ACh; 0.4% of 360,000 active;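 active = activation above its plate's cutoff, the mean activation of sample wells plus 3 SD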
Numbers without * were called inactive. This is a sample that favours compounds with a hit; in the whole collection about 1.9% have one here.

SMILES	M4 antag	M5 ag	M5 antag	M4 ag	CHRM5 PAM	CHRM4 PAM
COCCN1Cc2cccc(C(=O)Nc3ccc(S(=O)(=O)N4CCCCC4)cc3)c2C1=O	-16	1	-1	1	25*	5
CSCCC(NS(=O)(=O)c1ccc(Cl)cc1)C(=O)OCC(=O)c1c(C)[nH]c2ccccc12 (centres undefined)	33*	3	26	15	-13	-13
C=CCn1c(SCC(=O)c2ccc(F)cc2)nnc1-c1ccc2c(c1)OCO2	-2	-1	2	7	-10	-4
COc1ccc(C(=O)Nc2cc(Cl)ccc2OC(=O)c2ccc(OC)cc2)cc1	-1	-1	5	0	-3	-2
CN1CCN(C(CNS(=O)(=O)c2ccc(Br)cc2)c2ccc3c(c2)OCO3)CC1 (centres undefined)	-5	-10	27*	6	-34	0
O=C(NCc1ccccc1)C(c1cccnc1)N(C(=O)c1csnn1)c1ccccc1 (centres undefined)	3	-2	0	2	0	-4
CSCCC(NC(=O)c1cccc(C)c1)C(=O)NNC(=O)c1cccs1 (centres undefined)	-10	2	9	1	-1	11
COC(=O)C1=CN(c2ccc(F)cc2)C=C(C(=O)OC)C1c1ccc([N+](=O)[O-])cc1	-4	-4	17	0	-7	-2
COc1ccc(Cn2ccnc2)cc1[N+](=O)[O-]	3	-4	-6	1	1	-2
Cc1ccc(-n2c(Cl)c(Cl)nc(Cl)c2=O)cc1	37*	-4	2	-3	2	-6
CCN(CC#CCC1(O)c2ccccc2-c2ccccc21)C(C)C	35*	-14	39*	1	-50	-14
O=C(NCc1cccs1)c1ccc2sc(C3=C[C@@H](O)[C@@H](O)[C@@H](CO)O3)nc2c1	0	1	-3	1	3	4
CCC1CCCCN1CCCNC(=O)c1ccc2c(c1)N(Cc1ccc(F)cc1)C(=O)c1ccccc1S2=O (centres undefined)	29*	-11	6	2	-9	-14
O=C(O)C1CCC(=O)N(C2CCCCC2)C1c1ccccc1Cl (centres undefined)	0	2	-10	1	19*	15
CCC(Oc1ccccc1)C(=O)NCc1ccc(S(N)(=O)=O)cc1 (centres undefined)	-3	-1	-5	1	2	20*
O=C(CN1CCOCC1)Nc1ccccc1-c1ccccc1	14	-1	-6	1	-2	6
Cc1ccc([C@H]2N[C@]3(CCCN(Cc4ccc(Cl)cc4)C3=O)[C@H]3C(=O)N(Cc4ccccc4)C(=O)[C@@H]23)cc1	-11	0	3	7	0	-5
COc1ccccc1/C=C/C(=O)N1CCC(c2ccccc2)C1 (centres undefined)	-1	-3	6	1	-1	2
CCCSc1ccc(-c2nn(-c3ccccc3)cc2/C=C(/C#N)C(=O)N2CCOCC2)cc1	-8	0	24	0	44*	11
COc1ccc(Br)cc1S(=O)(=O)NNC(=O)c1c(C)nc2ccccn12	-9	-2	-3	8	9	3
CC(O)(c1cccc(F)c1)c1nc(-c2ccoc2)cs1 (centres undefined)	2	0	6	1	-6	-2
N#C/C(=C\c1ccc(Sc2nc3ccccc3[nH]2)o1)c1ccccc1	8	2	14	10	-13	-10
COc1ccccc1OCc1ccc(C(=O)N2CCCCC2)o1	25	1	22	16	22*	34*
CCN(Cc1ccccc1)Cc1ccc(OCc2ccccc2)cc1	27*	-16	14	-2	-16	-13
Cc1cccc2cc(CN(CCN(C)C)C(=S)Nc3ccccc3)c(=O)[nH]c12	-7	11	-8	2	24*	36*
SMILES	M4 antag	M5 ag	M5 antag	M4 ag	CHRM5 PAM	CHRM4 PAM
Cc1ccccc1NC(=O)CSc1nnnn1C	-4	-2	1	0	1	5
Brc1ccc(CN2CCN(c3ccccn3)CC2)s1	-8	-1	-5	-2	3	29*
CCOC(=O)c1cnc2c(C)cccc2c1Nc1cccc(C(=O)O)c1	30*	-4	8	2	-4	14
CC(C)N1CCC1(C)C(=O)Nc1cccc2ccccc12 (centres undefined)	-5	-4	12	0	5	1
C#Cc1cccc(Nc2nc(NCCOC)nc3ccsc23)c1	14	5	16	18	-11	-11
COc1ccc2cc1Oc1ccc(cc1)C[C@H]1c3cc(c(OC)cc3CCN1C)Oc1c(OC)c(OC)cc3c1[C@H](C2)N(C)CC3	78*	0	3	6	-9	-17
OC(c1cccs1)(c1cccs1)C1C[N+]2(CF)CCC1CC2 (centres undefined)	68*	-7	63*	1	-15	-40
COC(=O)c1ccc(/C=C/c2c(-c3ccc(OC)cc3)oc3ccccc23)cc1	5	3	-6	1	4	26*
CN(C)c1ccc(C=Cc2nccc3ccccc23)cc1	23	29*	29*	36*	-19	-17
CN(C)c1ccc(CC(=O)N2CCCC(c3cc(C(=O)Nc4ccc(F)c(Cl)c4)no3)C2)cc1 (centres undefined)	28*	3	17	16	-12	-13
CCOC(=O)CNC1CC(=O)N(c2ccc(Br)cc2)C1=O (centres undefined)	1	5	-6	0	21*	6
CN(C)S(=O)(=O)c1ccc(NC(=O)c2cc(-c3cccs3)nc3ccccc23)cc1	34*	3	23	22	-21	-38
Cc1ccc(-c2nc(SCC(=O)N(C)C3CCS(=O)(=O)C3)[nH]c2-c2ccc(C)cc2)cc1 (centres undefined)	-7	-3	1	2	2	8
Cc1c2cc(O)c(=O)cc-2oc2cc(O)c(O)cc12	3	-1	-4	2	8	20
CC(C)(C)n1nnnc1C(c1cccc(C#N)c1)N1CCCCCC1 (centres undefined)	-4	3	9	0	26*	14
CCOC(=O)c1ccc(N2CCN(c3ccccc3F)CC2)c(NC(=O)Nc2cccc(OC)c2)c1	3	-1	45*	3	-20	4
CCOC(=O)c1ccc2ncc(C(=O)OCC)c(NCCCN3CCOCC3)c2c1	3	-2	-3	1	5	5
O=C1NC(=S)S/C1=C\c1cc(Cl)cc(Cl)c1O	12	193*	30*	52*	-41	-13
CCN1C(=C(C#N)C#N)C=Cc2cc(C)ccc21	5	-6	-1	1	1	1
O=C(CN1CCCCC1)N1N=C(c2cccs2)CC1c1cccs1 (centres undefined)	45*	-10	38*	1	-20	-18

Compound activity as filed in PubChem BioAssay.
